Reference: ChEMBL document CHEMBL1687827, “Profiling the Aspergillus fumigatus proteome in response to caspofungin” (2011)
Calls of active or inactive are those of the source. The calls are words filed in the database; no cut-off is given here.

What was measured:
[1] = test system: Aspergillus fumigatus; assay: Induction of change in allergen Asp F4 protein level in iTRAQ114 labelled secreted fraction of drug-resistant Aspergillus fumigatus EMFR-S678P at 0.12 ug/ml after 24 hrs in YPD medium by MS (MS/MS) analysis relative to control; type: functional, organism-based
How it was run: (§1)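 Conidia at 1 × 10⁵/ml were grown at 37°C, shaking at 225 rpm, in YPD with or without 0.12 μg/ml caspofungin for 24 or 48 h. The culture filtrate was kept as the secreted fraction. Mycelia were lysed by French press in HEPES/glycerol/EDTA/PMSF/DTT buffer, and the 5,000 × g pellet was washed to give CW/PM. Proteins were reduced, alkylated and trypsin-digested at 37°C overnight, then iTRAQ-labelled and run by 2D LC-MS/MS. Ratios are the median of unique-peptide ratios, median-normalized, versus the no-drug control.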

[2] = test system: Aspergillus fumigatus; assay: Induction of change in ribosomal protein L35, putative protein level in iTRAQ114 labelled secreted fraction of drug-susceptible Aspergillus fumigatus KU80 delta-akuB at 0.12 ug/ml after 24 hrs in YPD medium by MS (MS/MS) analysis relative to control; type: functional
How it was run: (§2)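 Conidia (1 × 10⁵/ml) grown in YPD, 37°C, 225 rpm, ± 0.12 μg/ml caspofungin; filtrate taken as secreted fraction, French-press lysate 5,000 × g pellet as cell wall/plasma membrane. Trypsin digests 8-plex iTRAQ-labelled (drug-free channels as references), pooled, 2D-chromatography, MS/MS. Median-normalized; protein ratio = median of unique-peptide ratios, log2 normalized.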

[3] = test system: Aspergillus fumigatus; assay: Induction of change in phosphoglycerate kinase PgkA, putative protein level in iTRAQ-116 labelled secreted fraction of drug-susceptible Aspergillus fumigatus KU80 delta-akuB at 0.12 ug/ml after 48 hrs in YPD medium by MS (MS/MS) analysis relative to control; type: functional; how it was run: as §2
[4] = test system: Aspergillus fumigatus; assay: Induction of change in outer mitochondrial membrane protein porin protein level in iTRAQ-116 labelled secreted fraction of drug-susceptible Aspergillus fumigatus KU80 delta-akuB at 0.12 ug/ml after 48 hrs in YPD medium by MS (MS/MS) analysis relative to control; type: functional; how it was run: as §2
[5] = test system: Aspergillus fumigatus; assay: Antifungal activity against drug-resistant Aspergillus fumigatus EMFR-S678P assessed as change in hyphal morphology by YPD medium; type: functional; settings: read-out: MEC
How it was run: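 CLSI M38-A2 broth microdilution, run in triplicate in RPMI or YPD medium as the line specifies. Caspofungin was dissolved in sterile water. The minimum effective concentration (MEC) was the lowest concentration giving a significant change in hyphal morphology visible to the eye.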

[6] = test system: Aspergillus fumigatus; assay: Induction of change in Ribosomal protein S21e gene expression in drug-susceptible Aspergillus fumigatus KU80 delta-akuB at 0.12 ug/ml after 24 hrs in YPD medium by microarray analysis relative to control; type: functional
How it was run: (§3)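 Mycelia grown in YPD ± 0.12 μg/ml caspofungin (1 × 10⁵ conidia/ml, 37°C, shaking) and harvested at 24 or 48 h. Total RNA extracted, DNase-treated and quality-checked; 2 μg labelled per TIGR SOP M007 and hybridized to whole-genome arrays. Three independent experiments with dye flip (6 replicates); drug vs untreated fold change.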

[7] = test system: Aspergillus fumigatus; assay: Induction of change in citrate synthase, eukaryotic protein level in iTRAQ-116 labelled secreted fraction of drug-susceptible Aspergillus fumigatus KU80 delta-akuB at 0.12 ug/ml after 48 hrs in YPD medium by MS (MS/MS) analysis relative to control; type: functional
How it was run: (§4)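 Conidia at 1 × 10⁵/ml grown shaking at 37°C in YPD with or without 0.12 μg/ml caspofungin; mycelia filtered at 24 or 48 h. Secreted fraction taken from the filtrate; cell wall/plasma membrane pellet recovered after French-press lysis and a 5,000 × g spin. Proteins trypsin-digested and iTRAQ-labelled, drug vs no-drug channels at each time, then 2D LC-MS/MS. Protein ratio is the median of ratios from uniquely assigned peptides after median normalization.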

[8] = test system: Aspergillus fumigatus; assay: Induction of change in Class III chitinase ChiA1 protein level in iTRAQ114 labelled cell wall fraction of drug-susceptible Aspergillus fumigatus KU80 delta-akuB at 0.12 ug/ml after 24 hrs in YPD medium by MS (MS/MS) analysis relative to control; type: functional; how it was run: as §1
[9] = test system: Aspergillus fumigatus; assay: Induction of change in large subunit ribosomal protein L3 gene expression in drug-susceptible Aspergillus fumigatus KU80 delta-akuB at 0.12 ug/ml after 24 hrs in YPD medium by microarray analysis relative to control; type: functional
How it was run: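 Mycelia grown from 1 × 10⁵ conidia/ml in YPD at 37°C, 225 rpm, with or without 0.12 μg/ml caspofungin. Total RNA extracted, DNase-treated; 2 μg labelled per TIGR SOP M007 for whole-genome array hybridization. Three independent experiments with dye flip (6 replicates); >2-fold change deemed significant.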

[10] = test system: Aspergillus fumigatus; assay: Induction of change in ATP citrate lyase, subunit 1, putative protein level in iTRAQ114 labelled secreted fraction of drug-resistant Aspergillus fumigatus EMFR-S678P at 0.12 ug/ml after 24 hrs in YPD medium by MS (MS/MS) analysis relative to control; type: functional; how it was run: as §1
[11] = test system: Aspergillus fumigatus; assay: Induction of change in hypothetical gene locus AFUA_6G02310 expression in drug-susceptible Aspergillus fumigatus KU80 delta-akuB at 0.12 ug/ml after 24 hrs in YPD medium by microarray analysis relative to control; type: functional; how it was run: as §3
[12] = test system: Aspergillus fumigatus; assay: Induction of change in tripeptidyl-peptidase (TppA), putative protein level in iTRAQ-116 labelled secreted fraction of drug-susceptible Aspergillus fumigatus KU80 delta-akuB at 0.12 ug/ml after 48 hrs in YPD medium by MS (MS/MS) analysis relative to control; type: functional; how it was run: as §2
[13] = test system: Aspergillus fumigatus; assay: Induction of change in 60S acidic ribosomal protein P2 gene expression in drug-susceptible Aspergillus fumigatus KU80 delta-akuB at 0.12 ug/ml after 24 hrs in YPD medium by microarray analysis relative to control; type: functional; how it was run: as §3
[14] = test system: Aspergillus fumigatus; assay: Induction of change in 40S ribosomal protein S3Ae protein level in iTRAQ114 labelled cell wall fraction of drug-susceptible Aspergillus fumigatus KU80 delta-akuB at 0.12 ug/ml after 24 hrs in YPD medium by MS (MS/MS) analysis relative to control; type: functional; how it was run: as §4
[15] = test system: Aspergillus fumigatus; assay: Induction of change in mitochondrial hypoxia responsive domain protein level in iTRAQ121 labelled cell wall fraction of drug-susceptible Aspergillus fumigatus KU80 delta-akuB at 0.12 ug/ml after 48 hrs in YPD medium by MS (MS/MS) analysis relative to control; type: functional; how it was run: as §2
[16] = test system: Aspergillus fumigatus; assay: Induction of change in 60s ribosomal protein yl17-b protein level in iTRAQ114 labelled secreted fraction of drug-susceptible Aspergillus fumigatus KU80 delta-akuB at 0.12 ug/ml after 24 hrs in YPD medium by MS (MS/MS) analysis relative to control; type: functional; how it was run: as §4
[17] = test system: Aspergillus fumigatus; assay: Induction of change in cell wall protein PhiA protein level in iTRAQ-116 labelled secreted fraction of drug-resistant Aspergillus fumigatus EMFR-S678P at 0.12 ug/ml after 48 hrs in YPD medium by MS (MS/MS) analysis relative to control; type: functional, organism-based; how it was run: as §1
[18] = test system: Aspergillus fumigatus; assay: Induction of change in cytochrome c oxidase polypeptide vib protein level in iTRAQ-118 labelled cell wall fraction of drug-resistant Aspergillus fumigatus EMFR-S678P at 0.12 ug/ml after 24 hrs in YPD medium by MS (MS/MS) analysis relative to control; type: functional, organism-based; how it was run: as §1

Compound: CC[C@H](C)C[C@H](C)CCCCCCCCC(=O)N[C@H]1C[C@@H](O)[C@@H](NCCN)NC(=O)[C@@H]2[C@@H](O)CCN2C(=O)[C@H]([C@H](O)CCN)NC(=O)[C@H]([C@H](O)[C@@H](O)c2ccc(O)cc2)NC(=O)[C@@H]2C[C@@H](O)CN2C(=O)[C@H]([C@@H](C)O)NC1=O [CASPOFUNGIN]
- Activity [1]: inactive
- fold change (FC) [2]: 1.4
- fold change (FC) [3]: -2.8
- fold change (FC) [4]: -1.2
- minimal effective concentration [5]: > 16 µg/mL
- fold change (FC) [6]: 3.6
- fold change (FC) [7]: -1.6
- fold change (FC) [8]: -12.1
- fold change (FC) [9]: 3.5
- fold change (FC) [10]: -1.07
- fold change (FC) [11]: 3.8
- fold change (FC) [12]: 3.2
- fold change (FC) [13]: 4.3
- fold change (FC) [14]: 2.3
- fold change (FC) [15]: -2.1
- fold change (FC) [16]: -1
- Activity [17]: inactive
- Activity [18]: inactive
